Source: ChEMBL document CHEMBL5724801, “EUbOPEN Chemogenomics Library - Multiplex” (2024)
Where “and” joins values, the source holds several entries; their conditions need not be identical. Identical values can stand only once.

System: HEK-293T
Experiment: Multiplex assay against HEK293T
Assay type: toxicity, cell-based
Details: human
Outline: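 Cells stained live at seeding with Hoechst33342, BioTracker Green Microtubule Cytoskeleton Dye, MitoTracker Red and Annexin V Alexa Fluor 680 were imaged on a CQ1 microscope at 37°C and 5% CO2 after compound addition. Their classification by CellPathfinder machine-learning gating ran from Hoechst high-intensity objects versus normal cells, to healthy, pyknosed or fragmented nuclei among normal cells, to mitotic or apoptotic among pyknosed cells. Tubulin, mitochondrial-mass and membrane-permeability phenotypes are per cents of healthy-nucleus cells.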

[1] = 12 h, 10 µM, compound concentration 10 uM
[2] = 24 h, 10 µM, compound concentration 10 uM
[3] = 48 h, 10 µM, compound concentration 10 uM
[4] = 12 h, 1 µM, compound concentration 1 uM
[5] = 24 h, 1 µM, compound concentration 1 uM
[6] = 48 h, 1 µM, compound concentration 1 uM

## CC(=O)O[C@H]1C(=O)[C@@]2(C)[C@H]([C@H](OC(=O)c3ccccc3)[C@]3(O)C[C@H](OC(=O)[C@H](O)[C@@H](NC(=O)c4ccccc4)c4ccccc4)C(C)=C1C3(C)C)[C@]1(OC(C)=O)CO[C@@H]1C[C@@H]2O [PACLITAXEL]
[1]
  Population Apoptotic (%): 41% and 56%
  Population Fragmented Nuclei (%): 7% and 5%
  Population Healthy Nuclei (%): 74% and 64%
  Population Hoechst High Intensity Objects (%): 16% and 14%
  Population Membrane Permeable-Phenotype (%): 0%
  Population Mitochondria Different-Phenotype (%): 79% and 84%
  Population Mitotic Cells (%): 58% and 43%
  Population Normal (%): 83% and 85%
  Population Pyknosed Nuclei (%): 17% and 29%
  Population Tubulin-Different-Phenotype (%): 11% and 16%
[2]
  Population Apoptotic (%): 35% and 47%
  Population Fragmented Nuclei (%): 10% and 8%
  Population Healthy Nuclei (%): 70% and 73%
  Population Hoechst High Intensity Objects (%): 16% and 15%
  Population Membrane Permeable-Phenotype (%): 0%
  Population Mitochondria Different-Phenotype (%): 72% and 82%
  Population Mitotic Cells (%): 64% and 52%
  Population Normal (%): 83% and 84%
  Population Pyknosed Nuclei (%): 18% and 17%
  Population Tubulin-Different-Phenotype (%): 8% and 16%
[3]
  Population Apoptotic (%): 29% and 69%
  Population Fragmented Nuclei (%): 15% and 10%
  Population Healthy Nuclei (%): 68% and 70%
  Population Hoechst High Intensity Objects (%): 11%
  Population Membrane Permeable-Phenotype (%): 0%
  Population Mitochondria Different-Phenotype (%): 64% and 70%
  Population Mitotic Cells (%): 70% and 30%
  Population Normal (%): 88%
  Population Pyknosed Nuclei (%): 15% and 19%
  Population Tubulin-Different-Phenotype (%): 2% and 11%

## Cc1cc(Nc2ncc(Cl)c(Nc3ccccc3S(=O)(=O)C(C)C)n2)c(OC(C)C)cc1C1CCNCC1 [CERITINIB]
[4]
  Population Apoptotic (%): 15.93% and 15.13%
  Population Fragmented Nuclei (%): 1.92% and 4.62%
  Population Hoechst High Intensity Objects (%): 1.88% and 0.76%
  Population Membrane Permeable-Phenotype (%): 1.35% and 0%
  Population Mitochondria Different-Phenotype (%): 32.43% and 80%
  Population Mitotic Cells (%): 84.07% and 84.87%
  Population Normal (%): 98.12% and 99.24%
  Population Pyknosed Nuclei (%): 69.73% and 91.54%
  Population Tubulin-Different-Phenotype (%): 50% and 80%
  Total Cell Count: 266 and 131
[1]
  Population Apoptotic (%): 30.99% and 76.42%
  Population Fragmented Nuclei (%): 1.54% and 6.06%
  Population Healthy Nuclei (%): 2.15% and 0.76%
  Population Hoechst High Intensity Objects (%): 1.22% and 0%
  Population Membrane Permeable-Phenotype (%): 0%
  Population Mitotic Cells (%): 69.01% and 23.58%
  Population Normal (%): 98.78% and 100%
  Population Pyknosed Nuclei (%): 96.31% and 93.18%
  Total Cell Count: 329 and 132
[5]
  Population Apoptotic (%): 45.74% and 45.87%
  Population Fragmented Nuclei (%): 2.55% and 3.68%
  Population Hoechst High Intensity Objects (%): 0% and 0.73%
  Population Membrane Permeable-Phenotype (%): 0%
  Population Mitochondria Different-Phenotype (%): 64.49% and 77.27%
  Population Mitotic Cells (%): 54.26% and 54.13%
  Population Normal (%): 100% and 99.27%
  Population Pyknosed Nuclei (%): 47.08% and 80.15%
  Population Tubulin-Different-Phenotype (%): 71.01% and 54.55%
  Total Cell Count: 274 and 137
[2]
  Population Apoptotic (%): 64.24% and 88.24%
  Population Fragmented Nuclei (%): 1.89% and 7.03%
  Population Healthy Nuclei (%): 2.84% and 0%
  Population Hoechst High Intensity Objects (%): 0%
  Population Membrane Permeable-Phenotype (%): 0%
  Population Mitochondria Different-Phenotype (%): 88.89%
  Population Normal (%): 100%
  Population Pyknosed Nuclei (%): 95.27% and 92.97%
  Population Tubulin-Different-Phenotype (%): 100%
  Total Cell Count: 317 and 128
[6]
  Population Apoptotic (%): 27.27% and 48.81%
  Population Fragmented Nuclei (%): 2.27% and 3.2%
  Population Healthy Nuclei (%): 75% and 29.6%
  Population Hoechst High Intensity Objects (%): 0.21% and 1.57%
  Population Membrane Permeable-Phenotype (%): 1.38% and 2.7%
  Population Mitochondria Different-Phenotype (%): 68.6% and 81.08%
  Population Mitotic Cells (%): 72.73% and 51.19%
  Population Normal (%): 99.79% and 98.43%
  Population Pyknosed Nuclei (%): 22.73% and 67.2%
[3]
  Population Apoptotic (%): 62.54% and 87.16%
  Population Fragmented Nuclei (%): 1.6% and 9.02%
  Population Healthy Nuclei (%): 7.99% and 9.02%
  Population Hoechst High Intensity Objects (%): 0%
  Population Membrane Permeable-Phenotype (%): 0% and 8.33%
  Population Mitochondria Different-Phenotype (%): 92% and 91.67%
  Population Mitotic Cells (%): 37.46% and 12.84%
  Population Normal (%): 100%
  Population Pyknosed Nuclei (%): 90.42% and 81.95%
  Population Tubulin-Different-Phenotype (%): 52% and 91.67%
  Total Cell Count: 313 and 133
